Measurements as given in ChEMBL document CHEMBL3600315, “Molecular modeling based approach, synthesis, and cytotoxic activity of novel benzoin derivatives targeting phosphoinostide 3-kinase (PI3Kα)” (Bioorg Med Chem Lett, 2015).
Active and inactive are the calls of the source. The calls are words filed in the database; no cut-off is given here.

test system: HCT-116; assay: Induction of apoptosis in human HCT116 cells assessed as increase in caspase-3 activity at 700 uM after 24 hrs by DEVD-pNA substrate-based colorimetric assay relative to control; format: functional, cell-based
Method in brief: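 HCT116 cells were incubated with each compound for 24 or 48 h. Caspase-3 enzyme activity was measured relative to untreated control cells. Values are means of two independent experiments, with P < 0.05 taken as significant.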

Structure (SMILES) | Activity
O=C(OC(C(=O)c1ccccc1)c1ccccc1)c1cccc(F)c1 (stereo unspecified) | Active
O=C(OC(C(=O)c1ccccc1)c1ccccc1)c1ccc([N+](=O)[O-])cc1 (stereo unspecified) | Active
O=C(OC(C(=O)c1ccccc1)c1ccccc1)c1ccccc1F (stereo unspecified) | Active
O=C(OC(C(=O)c1ccccc1)c1ccccc1)c1ccc(F)cc1 (stereo unspecified) | Active
O=C(OC(C(=O)c1ccccc1)c1ccccc1)c1ccc(Cl)cc1 (stereo unspecified) | Active
COc1ccc(C(=O)C(O)c2ccc(OC)cc2)cc1 (stereo unspecified) | Active
